Measured values reported in ChEMBL document CHEMBL1131242, “6beta-Acetoxynortropane: a potent muscarinic agonist with apparent selectivity toward M2-receptors” (J Med Chem, 1998).
Residue numbers refer to the chain shown, from its start.

Legend:
[1] = molecular target: T1, Neuronal acetylcholine receptor; alpha4/beta2 (Rattus norvegicus) (UniProt P09483+P12390); experiment: (§1) The compound was evaluated for percentage inhibition of binding of [3H]- nicotine to Nicotinic acetylcholine receptor alpha4-beta2 in Rat Cerebral Cortical Membranes; type: protein-complex assay; design: concentration or dose not given beside the values; conditions: concentration not given here
Outline: (§2)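 Rat cerebral cortex membranes with 0.2 nM [3H]nicotine in HEPES binding buffer pH 7.4 containing 200 µM diisopropyl fluorophosphate. Incubation was 120 min at 0–4 °C, in triplicate. Nonspecific binding used 1 µM nicotine. Samples were filtered through polyethylenimine-soaked GF/B filters and counted.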

[2] = molecular target: T2, Muscarinic acetylcholine receptor M1 (Rattus norvegicus) (UniProt P08482); experiment: Percentage inhibition of binding of [3H]quinuclidinyl benzilate to muscarinic acetylcholine receptor M1 in rat cerebral cortical membranes; type: cell membranes; design: concentration or dose not given beside the values; conditions: Membrane, concentration not given here
T2 sequence (whole entry): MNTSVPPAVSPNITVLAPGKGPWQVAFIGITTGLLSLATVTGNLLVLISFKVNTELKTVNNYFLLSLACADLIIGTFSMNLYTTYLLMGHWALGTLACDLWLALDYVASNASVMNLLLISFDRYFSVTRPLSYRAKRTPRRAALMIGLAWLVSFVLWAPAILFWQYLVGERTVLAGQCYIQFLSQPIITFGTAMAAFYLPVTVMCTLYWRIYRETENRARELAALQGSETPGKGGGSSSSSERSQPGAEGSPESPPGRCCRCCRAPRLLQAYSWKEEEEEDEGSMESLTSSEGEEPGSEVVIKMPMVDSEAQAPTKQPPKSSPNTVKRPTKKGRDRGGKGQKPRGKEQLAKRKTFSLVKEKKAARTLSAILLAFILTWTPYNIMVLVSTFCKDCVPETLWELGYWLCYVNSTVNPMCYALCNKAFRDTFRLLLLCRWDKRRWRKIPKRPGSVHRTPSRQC
Outline: (§3)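 Rat cerebral cortex membranes were homogenised in 50 mM Tris-HCl pH 7.4 and diluted in HEPES binding buffer. They were incubated with 0.2 nM [3H]quinuclidinyl benzilate in 20 mM HEPES pH 7.4 with 10 mM MgCl2 and 100 mM NaCl for 30 min at 37 °C, in triplicate. Nonspecific binding used 1 µM atropine. Filtration was followed by scintillation counting.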

[3] = molecular target: T1, Neuronal acetylcholine receptor; alpha4/beta2 (Rattus norvegicus); experiment: Inhibition of binding of [3H]nicotine to Nicotinic acetylcholine receptor alpha4-beta2 in rat cerebral cortical membranes at 100 uM concentration; type: cell membranes; conditions: Membrane
Outline: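 [3H]nicotine (0.2 nM) binding to rat cortical membranes, with 200 µM diisopropyl fluorophosphate, 120 min at 0–4 °C, triplicate. Nonspecific binding with 1 µM nicotine. Percent inhibition at 100 µM test agent; mean ± SEM, n = 4.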

[4] = molecular target: T3, Neuronal acetylcholine receptor; alpha4/beta2 (Rattus norvegicus, UniProt P09483+P12390); experiment: Inhibition of binding of [3H]nicotine to Nicotinic acetylcholine receptor alpha4-beta2 in rat cerebral cortical membranes; type: cell membranes, Membrane; outline: as §2
T3 sequence (P09483 whole entry): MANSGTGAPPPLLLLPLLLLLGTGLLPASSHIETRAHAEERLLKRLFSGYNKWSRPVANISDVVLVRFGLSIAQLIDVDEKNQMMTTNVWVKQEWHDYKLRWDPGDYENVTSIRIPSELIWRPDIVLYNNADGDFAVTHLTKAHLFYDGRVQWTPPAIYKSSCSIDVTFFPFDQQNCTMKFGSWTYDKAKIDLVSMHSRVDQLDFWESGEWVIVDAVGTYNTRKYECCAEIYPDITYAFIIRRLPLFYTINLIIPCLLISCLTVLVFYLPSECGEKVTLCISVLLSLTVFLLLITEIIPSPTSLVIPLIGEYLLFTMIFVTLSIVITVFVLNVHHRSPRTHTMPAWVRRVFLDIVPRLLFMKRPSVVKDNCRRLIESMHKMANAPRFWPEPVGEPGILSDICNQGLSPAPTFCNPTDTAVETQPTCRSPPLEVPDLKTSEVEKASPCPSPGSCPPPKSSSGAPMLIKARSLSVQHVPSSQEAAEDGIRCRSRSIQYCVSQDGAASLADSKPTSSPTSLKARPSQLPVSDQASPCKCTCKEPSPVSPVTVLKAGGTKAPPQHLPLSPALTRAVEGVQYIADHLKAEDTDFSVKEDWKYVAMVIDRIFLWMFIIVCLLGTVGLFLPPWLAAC
T3 sequence (P12390 whole entry): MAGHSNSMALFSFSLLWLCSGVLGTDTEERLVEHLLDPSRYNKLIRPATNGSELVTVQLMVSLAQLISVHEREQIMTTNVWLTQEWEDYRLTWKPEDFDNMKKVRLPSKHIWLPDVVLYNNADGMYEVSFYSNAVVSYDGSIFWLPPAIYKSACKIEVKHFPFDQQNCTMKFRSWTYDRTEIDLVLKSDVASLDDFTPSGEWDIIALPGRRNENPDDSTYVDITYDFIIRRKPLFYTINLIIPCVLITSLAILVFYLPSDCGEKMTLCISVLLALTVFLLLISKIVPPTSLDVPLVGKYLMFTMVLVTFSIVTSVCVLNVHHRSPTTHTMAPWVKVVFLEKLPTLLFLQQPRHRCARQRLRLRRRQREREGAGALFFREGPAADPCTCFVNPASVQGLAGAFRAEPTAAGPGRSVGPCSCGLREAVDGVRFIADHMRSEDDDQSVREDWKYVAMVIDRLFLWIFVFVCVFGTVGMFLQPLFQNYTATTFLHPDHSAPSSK

[5] = molecular target: T3, Neuronal acetylcholine receptor; alpha4/beta2; experiment: as §1; type: protein-complex assay; outline: as §2
[6] = molecular target: T4, Muscarinic acetylcholine receptor M1 (Homo sapiens) (UniProt P11229); experiment: Percentage inhibition of binding of [3H]quinuclidinyl benzilate to muscarinic receptors in membranes of CHO cells transfected with Muscarinic acetylcholine receptor M1; type: cell membranes; conditions: concentration not given here
T4 sequence (whole entry): T2 sequence (whole entry) with V5A, S254T, S309P, K320R, G337A, V413I
Outline: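 Membranes from CHO cells expressing human M1–M4 receptors in 25 mM sodium phosphate pH 7.4 with 5 mM MgCl2, 30 min at 37 °C, triplicate. [3H]quinuclidinyl benzilate was 0.2 nM for M1 and M3 and 0.1 nM for M2 and M4. Nonspecific binding used 10 µM atropine for M1 and 1 µM for the others.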

[7] = molecular target: T5, Muscarinic acetylcholine receptor M3 (Homo sapiens, UniProt P20309); experiment: Inhibition of binding of [3H]quinuclidinyl benzilate to human Muscarinic acetylcholine receptor M3 in membranes of transfected CHO cells at 100 uM concentration; conditions: Membrane
T5 sequence (P20309 whole entry, looked up): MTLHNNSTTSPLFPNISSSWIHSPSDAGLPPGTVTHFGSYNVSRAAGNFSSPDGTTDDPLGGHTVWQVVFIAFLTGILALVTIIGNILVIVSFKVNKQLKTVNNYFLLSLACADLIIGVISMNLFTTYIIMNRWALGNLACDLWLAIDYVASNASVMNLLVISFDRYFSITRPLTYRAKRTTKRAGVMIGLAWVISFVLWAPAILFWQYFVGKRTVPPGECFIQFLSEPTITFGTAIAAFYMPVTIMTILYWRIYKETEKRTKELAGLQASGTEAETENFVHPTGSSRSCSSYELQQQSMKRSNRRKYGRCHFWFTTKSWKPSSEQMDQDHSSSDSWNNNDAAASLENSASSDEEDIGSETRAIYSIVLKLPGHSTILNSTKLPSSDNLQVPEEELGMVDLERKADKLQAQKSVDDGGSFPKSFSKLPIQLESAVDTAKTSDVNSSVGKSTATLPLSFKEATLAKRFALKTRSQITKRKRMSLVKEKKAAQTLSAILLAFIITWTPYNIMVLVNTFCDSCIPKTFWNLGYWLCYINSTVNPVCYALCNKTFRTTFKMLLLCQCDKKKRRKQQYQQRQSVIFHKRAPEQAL

[8] = molecular target: T5, Muscarinic acetylcholine receptor M3; experiment: Percentage inhibition of binding of [3H]quinuclidinyl benzilate to muscarinic receptors in membranes of CHO cells transfected with Muscarinic acetylcholine receptor M3; type: cell membranes; conditions: concentration not given here
[9] = molecular target: T6, Muscarinic acetylcholine receptor M2 (Homo sapiens, UniProt P08172); experiment: Inhibitory activity against [3H]quinuclidinyl Benzilate binding to Muscarinic acetylcholine receptor M2 in the presence of GTP
T6 sequence (P08172 whole entry): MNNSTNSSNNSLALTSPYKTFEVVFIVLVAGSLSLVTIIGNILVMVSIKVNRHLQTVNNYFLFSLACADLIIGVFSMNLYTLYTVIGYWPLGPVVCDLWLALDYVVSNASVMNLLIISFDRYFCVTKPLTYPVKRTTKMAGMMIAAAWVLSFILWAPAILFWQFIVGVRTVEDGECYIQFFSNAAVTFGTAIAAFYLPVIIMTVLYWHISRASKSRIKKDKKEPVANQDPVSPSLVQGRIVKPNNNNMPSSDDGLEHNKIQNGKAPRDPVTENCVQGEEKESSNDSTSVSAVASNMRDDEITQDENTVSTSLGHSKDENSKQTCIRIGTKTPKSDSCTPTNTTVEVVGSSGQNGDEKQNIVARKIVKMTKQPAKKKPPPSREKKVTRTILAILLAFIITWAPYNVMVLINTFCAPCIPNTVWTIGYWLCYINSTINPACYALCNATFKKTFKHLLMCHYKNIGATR
Outline: (§4)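 Membranes from CHO cells expressing human M2 receptor. Competition against 0.1 nM [3H]quinuclidinyl benzilate in 25 mM sodium phosphate pH 7.4, 5 mM MgCl2, without or with 10 μM GTP; 30 min at 37 °C, triplicate. Nonspecific binding with 1 μM atropine. Filtration, scintillation counting.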

[10] = molecular target: Muscarinic acetylcholine receptor M2 (Homo sapiens) (UniProt P08172); experiment: Inhibition of binding of 0.1 nM [3H]quinuclidinyl benzilate to Muscarinic acetylcholine receptor M2 in membranes of transfected CHO cells in the presence of 10 uM GTP
[11] = molecular target: T7, Muscarinic acetylcholine receptor M4 (Homo sapiens, UniProt P08173); experiment: Inhibition of binding of [3H]quinuclidinyl benzilate to muscarinic receptors in membranes of CHO cells transfected with Muscarinic acetylcholine receptor M4; type: cell membranes
T7 sequence (P08173 whole entry): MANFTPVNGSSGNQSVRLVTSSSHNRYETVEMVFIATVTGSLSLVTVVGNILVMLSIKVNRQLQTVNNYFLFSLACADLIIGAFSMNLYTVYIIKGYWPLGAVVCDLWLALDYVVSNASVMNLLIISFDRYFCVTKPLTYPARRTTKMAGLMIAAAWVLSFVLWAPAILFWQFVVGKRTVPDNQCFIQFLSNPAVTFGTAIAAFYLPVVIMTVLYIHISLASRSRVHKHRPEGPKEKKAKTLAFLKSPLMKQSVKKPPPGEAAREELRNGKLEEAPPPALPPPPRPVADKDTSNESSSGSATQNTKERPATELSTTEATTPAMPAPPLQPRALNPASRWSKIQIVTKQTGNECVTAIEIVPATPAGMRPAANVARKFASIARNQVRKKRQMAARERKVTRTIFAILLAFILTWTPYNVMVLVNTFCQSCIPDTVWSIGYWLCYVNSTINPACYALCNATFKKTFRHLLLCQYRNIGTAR

[12] = molecular target: T6, Muscarinic acetylcholine receptor M2; experiment: Inhibitory activity against [3H]quinuclidinyl Benzilate binding to Muscarinic acetylcholine receptor M2 in the absence of GTP; outline: as §4
[13] = molecular target: Muscarinic acetylcholine receptor M2 (Homo sapiens) (UniProt P08172); experiment: Inhibition of binding of 0.1 nM [3H]quinuclidinyl benzilate to Muscarinic acetylcholine receptor M2 in membranes of transfected CHO cells in the absence of GTP
[14] = molecular target: Muscarinic acetylcholine receptor M2 (Homo sapiens) (UniProt P08172); experiment: Inhibition of binding of [3H]quinuclidinyl benzilate to Muscarinic acetylcholine receptor M2 in membranes of transfected CHO cells
[15] = molecular target: Muscarinic acetylcholine receptor M4 (Homo sapiens) (UniProt P08173); experiment: Inhibition of binding of [3H]quinuclidinyl benzilate to Muscarinic acetylcholine receptor M4 in membranes of transfected CHO cells
[16] = molecular target: T6, Muscarinic acetylcholine receptor M2; experiment: Inhibition of binding of [3H]quinuclidinyl benzilate to muscarinic receptors in membranes of CHO cells transfected with Muscarinic acetylcholine receptor M2; type: cell membranes
[17] = molecular target: T5, Muscarinic acetylcholine receptor M3; experiment: Inhibitory activity against stimulation of [3H]inositol monophosphate accumulation in [3H]inositol-labelled CHO transfected cells mediated by Muscarinic acetylcholine receptor M3
[18] = molecular target: Muscarinic acetylcholine receptor M4 (Homo sapiens) (UniProt P08173); experiment: Inhibitory activity against [3H]-cyclic AMP accumulation in CHO transfected cells mediated by Muscarinic acetylcholine receptor M4
[19] = molecular target: Muscarinic acetylcholine receptor M1 (Homo sapiens) (UniProt P11229); experiment: Inhibitory activity against stimulation of [3H]inositol monophosphate accumulation in [3H]inositol-labelled CHO transfected cells mediated by Muscarinic acetylcholine receptor M1
Target sequence in this assay (P11229 whole entry, looked up): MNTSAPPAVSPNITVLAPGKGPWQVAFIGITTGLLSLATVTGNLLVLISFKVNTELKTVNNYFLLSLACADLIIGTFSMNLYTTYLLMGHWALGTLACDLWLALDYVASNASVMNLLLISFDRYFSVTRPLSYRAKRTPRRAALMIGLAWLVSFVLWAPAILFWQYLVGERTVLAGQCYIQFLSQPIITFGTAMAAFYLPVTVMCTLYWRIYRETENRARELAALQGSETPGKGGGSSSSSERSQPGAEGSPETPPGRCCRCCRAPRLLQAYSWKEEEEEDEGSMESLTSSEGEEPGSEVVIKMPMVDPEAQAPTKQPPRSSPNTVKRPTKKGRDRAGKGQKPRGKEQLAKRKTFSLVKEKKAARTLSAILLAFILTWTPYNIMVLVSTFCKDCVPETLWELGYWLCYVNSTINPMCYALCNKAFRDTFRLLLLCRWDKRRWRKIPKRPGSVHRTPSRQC

[20] = molecular target: T4, Muscarinic acetylcholine receptor M1 (Homo sapiens); experiment: Percentage inhibition of binding of [3H]quinuclidinyl benzilate to […] Muscarinic acetylcholine receptor M1 transfected in membranes of CHO cells; type: cell membranes; conditions: concentration not given here
[21] = molecular target: T8, Muscarinic acetylcholine receptor M1 (Rattus norvegicus, UniProt P08482); experiment: The compound was evaluated for inhibition of binding of [3H]quinuclidinyl benzilate to Muscarinic acetylcholine receptor M1 in Rat Cerebral Cortical Membranes; outline: as §3
T8 sequence (P08482 whole entry): T2 sequence (whole entry)

[22] = molecular target: T5, Muscarinic acetylcholine receptor M3; experiment: Inhibition of binding of [3H]quinuclidinyl benzilate to muscarinic receptors in membranes of CHO cells transfected with […] Muscarinic acetylcholine receptor M3; type: cell membranes; conditions: concentration not given here
[23] = molecular target: T8, Muscarinic acetylcholine receptor M1; experiment: Inhibition of binding of [3H]quinuclidinyl benzilate to Muscarinic acetylcholine receptor M1 in rat cerebral cortical membranes at 100 uM concentration; type: cell membranes, Membrane
Outline: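 Rat cortical membranes with 0.2 nM [3H]quinuclidinyl benzilate in HEPES pH 7.4 with 10 mM MgCl2 and 100 mM NaCl, 30 min at 37 °C, triplicate. Atropine 1 µM defined nonspecific binding. Percent inhibition was read at 100 µM test agent; mean ± SEM, n = 4.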

[24] = molecular target: Muscarinic acetylcholine receptor M3 (Rattus norvegicus) (UniProt P08483); conditions: Membrane; 300 uM
Chain of Muscarinic acetylcholine receptor M3 (Rattus norvegicus) (P08483 whole entry, looked up): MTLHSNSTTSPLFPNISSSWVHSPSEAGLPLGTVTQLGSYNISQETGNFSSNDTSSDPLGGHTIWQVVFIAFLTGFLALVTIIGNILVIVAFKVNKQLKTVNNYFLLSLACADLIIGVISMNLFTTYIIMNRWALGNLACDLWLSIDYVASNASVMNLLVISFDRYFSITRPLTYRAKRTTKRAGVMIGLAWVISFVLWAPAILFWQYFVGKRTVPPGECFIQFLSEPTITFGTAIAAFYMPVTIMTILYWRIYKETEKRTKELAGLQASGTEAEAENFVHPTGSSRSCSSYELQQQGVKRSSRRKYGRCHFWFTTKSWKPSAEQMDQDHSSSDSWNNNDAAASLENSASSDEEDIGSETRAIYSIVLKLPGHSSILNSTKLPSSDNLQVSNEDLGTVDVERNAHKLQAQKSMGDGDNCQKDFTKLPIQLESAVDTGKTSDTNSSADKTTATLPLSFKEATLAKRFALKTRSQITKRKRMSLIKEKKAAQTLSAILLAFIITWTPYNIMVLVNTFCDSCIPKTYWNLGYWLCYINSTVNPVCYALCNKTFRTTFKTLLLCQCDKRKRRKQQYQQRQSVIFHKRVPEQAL

With `COC(=O)C1CC2NC1CCC21SCCS1` (stereo not drawn) the inhibition [1] was 36%, the inhibition [2] was 3% and the inhibition [3] was 36%.

In the case of `COC(=O)[C@H]1CC2NC1CC[C@H]2O` (stereo partly drawn), the Ki [4] is reported as 64000 nM and the Ki [5] is reported as 64000 nM.

`COC(=O)C1C(O)CC2CCC1N2C` (stereo not drawn) gave an inhibition [6] of 13%, an inhibition [1] of 11% and an inhibition [2] of 27%. For the same compound, the inhibition [7] was 28%, the inhibition [8] was 19% and the inhibition [3] was 11%.

With `CC(=O)OC1CC2CC(=O)CC1N2C` (stereo not drawn) the inhibition [1] was 5%, the inhibition [2] was 0% and the inhibition [3] was 5%.

With `COC(=O)[C@H]1CC2NC1CC[C@@H]2OC(C)=O` (stereo partly drawn) the inhibition [1] was 13%, the inhibition [2] was 1% and the inhibition [3] was 13%.

Work on `CC(=O)OC(C)C[N+](C)(C)C` (stereo not drawn) [METHACHOLINE] yielded an IC50 [9] of 5200 nM, an inhibition [6] of 8% and an IC50 [10] of 5200 nM. For the same compound, the Ki [11] was 1600 nM, the IC50 [12] was 380 nM and the IC50 [13] was 380 nM. It also gave a Ki [14] of 59 nM, a Ki [15] of 1600 nM and a Ki [16] of 59 nM. It also gave an EC50 [17] of 120 nM, an inhibition [8] of 34% and an IC50 [18] of 700 nM. It also gave an EC50 [19] of 400 nM.

`COC(=O)C1=CCC2CCC1N2C` (stereo not drawn) showed an inhibition [20] of 26%, an inhibition [7] of 28% and a Ki [21] of 25000 nM. For the same compound, the inhibition [22] was 28% and the Ki [23] was 25000 nM.

`C[N+](C)(C)CCOC(N)=O` was tested, and the inhibition [24] was 16%.

`CC(=O)O[C@H]1CCC2CCC1N2` (stereo partly drawn) gave a Ki [4] of 32000 nM and a Ki [5] of 32000 nM.
